Reference: ChEMBL document CHEMBL1135537, “Design, synthesis, and biological evaluation of indolequinone phosphoramidate prodrugs targeted to DT-diaphorase” (2002)

What was measured:
A498 = experiment: Growth inhibitory activity against A498-2LM human solid tumor cell line using MTT assay; assay type: functional
Summary of the method: (§1)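 MTT assay. Cells were seeded at (1-2) × 10^4 per well and left to attach for 24 h. Compound was taken up in DMSO and serially diluted in medium, keeping final DMSO at 1% or less, then exposed for 72 h. MTT was added for 4–5 h, formazan was dissolved in DMSO, and absorbance was read at 570 nm. GI50 was taken from percent-of-control versus concentration plots; each compound was assayed twice and the results averaged.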

BE = experiment: Inhibitory concentration that reduces clonogenic survival by 2 log units (99%) 2-hour after drug treatment in BE human colon carcinoma cell line.; assay type: functional
Summary of the method: (§2)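 Clonogenic assay. Exponentially growing cells at 1–1.2 × 10^5 cells/mL in serum-free MEM with 0.02 M HEPES were exposed for 2 h at 37 °C, 5% CO2, to five final concentrations. Ethanol was the vehicle at 1% final, with an ethanol-only control. Cells were then rinsed, plated at 2–3 densities in five replicates and grown 10 days. Crystal-violet-stained colonies of ≥50 cells were counted, and LC99 was read from log surviving fraction versus concentration. Runs were done at least twice and averaged.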

HT-29 [1] = experiment: Inhibitory concentration that reduces clonogenic survival by 2 log units (99%) 2-hour after drug treatment in HT-29 human colon carcinoma cell line.; assay type: functional; summary of the method: as §2
HT-29 [2] = experiment: Growth inhibitory activity against HT-29 human solid tumor cell line using MTT assay; assay type: functional; summary of the method: as §1
MDA-MB-231 = experiment: Growth inhibitory activity against human MDA-231 cell line using MTT assay.; assay type: functional; summary of the method: as §1
MIA PaCa-2 = experiment: Growth inhibitory activity against PaCa-2 human solid tumor cell line using MTT assay; assay type: functional; summary of the method: as §1
UMUC3 = experiment: Growth inhibitory activity against UMUC3 human solid tumor cell line using MTT assay; assay type: functional; summary of the method: as §1
A549 = experiment: Growth inhibitory activity against A549 human solid tumor cell line using MTT assay; assay type: functional; summary of the method: as §1
PC-3 = experiment: Growth inhibitory activity against human PC-3 cell line using MTT assay.; assay type: functional; summary of the method: as §1
[3] = molecular target: NAD(P)H dehydrogenase [quinone] 1 (Homo sapiens) (UniProt P15559); experiment: Kinetic parameter Kcat was reported against DT-diaphorase
NAD(P)H dehydrogenase [quinone] 1 (Homo sapiens), sequence (P15559 whole entry): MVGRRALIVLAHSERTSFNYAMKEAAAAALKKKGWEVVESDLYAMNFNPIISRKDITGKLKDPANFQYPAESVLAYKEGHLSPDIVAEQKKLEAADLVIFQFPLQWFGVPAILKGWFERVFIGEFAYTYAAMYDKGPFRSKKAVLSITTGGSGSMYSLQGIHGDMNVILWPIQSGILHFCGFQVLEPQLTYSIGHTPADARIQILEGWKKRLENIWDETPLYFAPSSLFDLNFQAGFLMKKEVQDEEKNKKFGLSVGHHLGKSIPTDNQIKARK
Summary of the method: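 Recombinant purified human DTD in Tris buffer (0.05 M, pH 7.6) with dithiothreitol (0.01 mM), NADH (1 mM), cytochrome c (55 μM) and varied indolequinone in DMSO. Run at 25 °C, started with enzyme, in triplicate. Cytochrome c reduction was followed at 550 nm, with no-enzyme background rates. kcat came from Hanes plots of initial linear rates (ε 1.85 × 10^4 M-1 cm-1). Values average ≥2 experiments.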

[4] = Selectivity ratio of LC99 of BE to LC99 of HT-29; assay type: functional
Summary of the method: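 Ratio of the BE LC99 to the HT-29 LC99, both from a 2 h clonogenic exposure in serum-free MEM/HEPES with 1% ethanol vehicle. Colonies of ≥50 cells were counted after 10 days, and LC99 was taken from log surviving fraction versus concentration plots.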

Compound	GI50 (A498) [nM]	LC99 (BE) [µM]	LC99 (HT-29 [1]) [µM]	GI50 (HT-29 [2]) [nM]	GI50 (MDA-MB-231) [nM]	GI50 (MIA PaCa-2) [nM]	GI50 (UMUC3) [nM]	GI50 (A549) [nM]	GI50 (PC-3) [nM]	k cat [3] [s⁻¹]	Selectivity [4]
COC1=CC(=O)c2c(c(COP(N)(=O)N3CCOCC3)cn2C)C1=O (stereo unspecified)	1200	>100	>100	7700	9300	9800	8200	12000	15000		
COC1=CC(=O)c2c(c(COC(C)=O)cn2C)C1=O	37	5.3	0.54	3	250	4	7	440	5	4	10
COC1=CC(=O)c2c(cc(COC(C)=O)n2C)C1=O	34000	>100	>100	34000	> 38000	35000	9600	26000	> 38000	30	
COC1=CC(=O)c2c(c(COP(=O)(N(C)CCBr)N(C)CCBr)cn2C)C1=O	340	0.14	0.07	65	40	25	2	23	66		2
COC1=CC(=O)c2c(cc(COP(=O)(N(C)CCBr)N(C)CCBr)n2C)C1=O	2300	2	0.35	200	840	8	17	1700	940	1.28	6
COC1=CC(=O)c2c(cc(CO)n2C)C1=O										77	
COC1=CC(=O)c2c(cc(COP(N)(=O)N(CCCl)CCCl)n2C)C1=O (stereo unspecified)	980	7.6	0.11	210	870	31	10	22	260	2.6	69
COC1=CC(=O)c2c(c(COP(N)(=O)N(CCBr)CCBr)cn2C)C1=O (stereo unspecified)	1000	0.47	0.24	240	190	220	10	400	650		2
COC1=CC(=O)c2c(cc(COP(N)(=O)N(CCBr)CCBr)n2C)C1=O (stereo unspecified)	200	4.2	0.077	61	1600	15	2	3	490	1.6	65
COC1=CC(=O)c2c(cc(COP(N)(=O)N3CCOCC3)n2C)C1=O (stereo unspecified)	12000	>100	>100	15000	13000	10000	10000	45000	14000	4.9	
CC1=CC(=O)c2ccccc2C1=O										960	
COC1=CC(=O)c2c(c(CO)cn2C)C1=O										136	
